Data taken from ChEMBL document CHEMBL1909615, “Design, synthesis and antibacterial activity of fluoroquinolones containing bulky arenesulfonyl fragment: 2D-QSAR and docking study” (2011).
Converted amounts (≈) assume the structure as drawn.

Tests used:
Type in all cases: functional
Bacillus subtilis = assay: Antibacterial activity against Bacillus subtilis ATCC 10400 after 18 hrs by EUCAST broth dilution method; conditions: for MIC: Bacillus subtilis, ATCC 10400, 18 h
Staphylococcus aureus = assay: Antibacterial activity against Staphylococcus aureus ATCC 29213 after 18 hrs by EUCAST broth dilution method; conditions: for MIC: Staphylococcus aureus, ATCC 29213, 18 h
Method in brief: (§1)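 Broth microdilution in Mueller-Hinton broth per CLSI. Compounds dissolved in DMSO at 5120 µg/mL, diluted tenfold in MHB to 512 µg/mL, then twofold serially across 12 wells down to 0.25 µg/mL. Strains grown in tryptone soy broth; 5 µL inoculum (10^4-10^5 CFU/mL) added per well. Incubated 35 °C, 18 h. MIC read manually as the lowest concentration preventing visible growth.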

Escherichia coli = assay: Antibacterial activity against Escherichia coli ATCC 25922 after 18 hrs by EUCAST broth dilution method; conditions: ATCC 25922, 18 h; method in brief: as §1
Pseudomonas aeruginosa = assay: Antibacterial activity against Pseudomonas aeruginosa ATCC 27853 after 18 hrs by EUCAST broth dilution method; conditions: for MIC: Pseudomonas aeruginosa, ATCC 27853, 18 h; method in brief: as §1

| log(1/MIC), MIC in mM (Bacillus subtilis) | MIC (Bacillus subtilis) | log(1/MIC), MIC in mM (Staphylococcus aureus) | MIC (Staphylococcus aureus) | MIC (Escherichia coli) | log(1/MIC), MIC in mM (Pseudomonas aeruginosa) | MIC (Pseudomonas aeruginosa) | Compound |
| --- | --- | --- | --- | --- | --- | --- | --- |
| 3.35 | 0.444 µM (≈ 0.25 µg/mL) | 2.75 | 1.78 µM (≈ 1 µg/mL) | ≥ 455 µM | 0.34 | ≥ 455 µM | CCn1cc(C(=O)O)c(=O)c2cc(F)c(N3CCN(S(=O)(=O)c4c(Cl)cc(Cl)cc4Cl)CC3)cc21 |
| 0.63 | 236 µM (≈ 128 µg/mL) | 0.33 | ≥ 473 µM | ≥ 473 µM | 0.33 | ≥ 473 µM | Cc1c(C)c(C)c(S(=O)(=O)N2CCN(c3cc4c(cc3F)c(=O)c(C(=O)O)cn4C3CC3)CC2)c(C)c1C |
| 0.97 | 107 µM (≈ 64 µg/mL) | 0.67 | 214 µM (≈ 128 µg/mL) | 3.35 µM (≈ 2 µg/mL) | 0.37 | ≥ 428 µM | CC(C)c1cc(C(C)C)c(S(=O)(=O)N2CCN(c3cc4c(cc3F)c(=O)c(C(=O)O)cn4C3CC3)CC2)c(C(C)C)c1 |
| 2.72 | 1.92 µM (≈ 1 µg/mL) | 2.72 | 1.92 µM (≈ 1 µg/mL) | 123 µM (≈ 64.2 µg/mL) | 0.61 | 245 µM (≈ 128 µg/mL) | O=C(O)c1cn(C2CC2)c2cc(N3CCN(S(=O)(=O)c4ccc5ccccc5c4)CC3)c(F)cc2c1=O |
| 3.33 | ≤ 0.47 µM | 3.33 | ≤ 0.47 µM | ≤ 0.47 µM | 3.33 | 0.47 µM (≈ 0.25 µg/mL) | COc1ccc(S(=O)(=O)N2CCN(c3cc4c(cc3F)c(=O)c(C(=O)O)cn4C3CC3)CC2)c(OC)c1 |
| 3.31 | 0.493 µM (≈ 0.25 µg/mL) | 2.41 | 3.94 µM (≈ 2 µg/mL) | 7.88 µM (≈ 4 µg/mL) | 1.2 | 63 µM (≈ 32 µg/mL) | O=C(O)c1cn(C2CC2)c2cc(N3CCN(S(=O)(=O)c4ccc(F)cc4F)CC3)c(F)cc2c1=O |
| 3.33 | ≤ 0.463 µM | 3.33 | ≤ 0.463 µM | ≤ 0.463 µM | 2.73 | 1.85 µM (≈ 1 µg/mL) | O=C(O)c1cn(C2CC2)c2cc(N3CCN(S(=O)(=O)c4ccc(Cl)c(Cl)c4)CC3)c(F)cc2c1=O |
| 3.12 | ≤ 0.758 µM | 3.12 | ≤ 0.758 µM | ≤ 0.758 µM | 3.12 | 0.758 µM (≈ 0.251 µg/mL) | O=C(O)c1cn(C2CC2)c2cc(N3CCNCC3)c(F)cc2c1=O [CIPROFLOXACIN] |
| 2.09 | 7.98 µM (≈ 4 µg/mL) | 2.09 | 7.98 µM (≈ 4 µg/mL) | 32 µM (≈ 16.1 µg/mL) | 1.19 | 64 µM (≈ 32.1 µg/mL) | CCn1cc(C(=O)O)c(=O)c2cc(F)c(N3CCN(S(=O)(=O)c4c(C)cc(C)cc4C)CC3)cc21 |
| 3.33 | 0.473 µM (≈ 0.25 µg/mL) | 3.33 | ≤ 0.473 µM | ≤ 0.473 µM | 2.86 | 1.39 µM (≈ 0.734 µg/mL) | CCn1cc(C(=O)O)c(=O)c2cc(F)c(N3CCN(S(=O)(=O)c4ccc(Cl)cc4Cl)CC3)cc21 |
| 1.26 | 55 µM (≈ 32.2 µg/mL) | 1.26 | 55 µM (≈ 32.2 µg/mL) | 55 µM (≈ 32.2 µg/mL) | 0.96 | 109 µM (≈ 63.8 µg/mL) | CCn1cc(C(=O)O)c(=O)c2cc(F)c(N3CCN(S(=O)(=O)c4c(C(C)C)cc(C(C)C)cc4C(C)C)CC3)cc21 |
| 3.32 | 0.481 µM (≈ 0.25 µg/mL) | 3.32 | 0.481 µM (≈ 0.25 µg/mL) | ≤ 0.481 µM | 2.14 | 3.85 µM (≈ 2 µg/mL) | CCn1cc(C(=O)O)c(=O)c2cc(F)c(N3CCN(S(=O)(=O)c4ccc(OC)cc4OC)CC3)cc21 |
| 1.51 | 31 µM (≈ 15.9 µg/mL) | 1.21 | 62 µM (≈ 31.8 µg/mL) | 62 µM (≈ 31.8 µg/mL) | 0.9 | 125 µM (≈ 64.2 µg/mL) | Cc1cc(C)c(S(=O)(=O)N2CCN(c3cc4c(cc3F)c(=O)c(C(=O)O)cn4C3CC3)CC2)c(C)c1 |
| 2.39 | 4.04 µM (≈ 2 µg/mL) | 2.09 | 8.07 µM (≈ 4 µg/mL) | 8.07 µM (≈ 4 µg/mL) | 0.89 | 129 µM (≈ 63.9 µg/mL) | CCn1cc(C(=O)O)c(=O)c2cc(F)c(N3CCN(S(=O)(=O)c4ccc(F)cc4F)CC3)cc21 |
| 0.62 | 242 µM (≈ 128 µg/mL) | 0.62 | 242 µM (≈ 128 µg/mL) | 242 µM (≈ 128 µg/mL) | 0.62 | 242 µM (≈ 128 µg/mL) | CCn1cc(C(=O)O)c(=O)c2cc(F)c(N3CCN(S(=O)(=O)c4c(C)c(C)c(C)c(C)c4C)CC3)cc21 |
| 3.33 | ≤ 0.473 µM | 3.33 | ≤ 0.473 µM | ≤ 0.473 µM | 2.72 | 1.89 µM (≈ 0.999 µg/mL) | CCn1cc(C(=O)O)c(=O)c2cc(F)c(N3CCN(S(=O)(=O)c4ccc(Cl)c(Cl)c4)CC3)cc21 |
| 3.01 | 0.981 µM (≈ 0.5 µg/mL) | 2.71 | 1.96 µM (≈ 0.999 µg/mL) | 251 µM (≈ 128 µg/mL) | 0.6 | 251 µM (≈ 128 µg/mL) | CCn1cc(C(=O)O)c(=O)c2cc(F)c(N3CCN(S(=O)(=O)c4cccc5ccccc45)CC3)cc21 |
| 3.02 | 0.962 µM (≈ 0.5 µg/mL) | 3.02 | 0.962 µM (≈ 0.5 µg/mL) | ≤ 0.481 µM | 2.14 | 3.85 µM (≈ 2 µg/mL) | CCn1cc(C(=O)O)c(=O)c2cc(F)c(N3CCN(S(=O)(=O)c4ccc(OC)c(OC)c4)CC3)cc21 |
| 3.33 | ≤ 0.463 µM | 3.33 | ≤ 0.463 µM | ≤ 0.463 µM | 2.73 | 1.85 µM (≈ 1 µg/mL) | O=C(O)c1cn(C2CC2)c2cc(N3CCN(S(=O)(=O)c4ccc(Cl)cc4Cl)CC3)c(F)cc2c1=O |
| 3.33 | 0.47 µM (≈ 0.25 µg/mL) | 3.33 | ≤ 0.47 µM | ≤ 0.47 µM | 2.42 | 3.76 µM (≈ 2 µg/mL) | COc1ccc(S(=O)(=O)N2CCN(c3cc4c(cc3F)c(=O)c(C(=O)O)cn4C3CC3)CC2)cc1OC |
| 3.32 | 0.479 µM (≈ 0.25 µg/mL) | 2.72 | 1.92 µM (≈ 1 µg/mL) | 61.3 µM (≈ 32 µg/mL) | 0.91 | 123 µM (≈ 64.2 µg/mL) | O=C(O)c1cn(C2CC2)c2cc(N3CCN(S(=O)(=O)c4cccc5ccccc45)CC3)c(F)cc2c1=O |
| 3.36 | 0.435 µM (≈ 0.25 µg/mL) | 2.76 | 1.74 µM (≈ 1 µg/mL) | 111 µM (≈ 63.8 µg/mL) | 0.95 | 111 µM (≈ 63.8 µg/mL) | O=C(O)c1cn(C2CC2)c2cc(N3CCN(S(=O)(=O)c4c(Cl)cc(Cl)cc4Cl)CC3)c(F)cc2c1=O |
| 3.01 | 0.981 µM (≈ 0.5 µg/mL) | 2.71 | 1.96 µM (≈ 0.999 µg/mL) | 251 µM (≈ 128 µg/mL) | 0.9 | 126 µM (≈ 64.2 µg/mL) | CCn1cc(C(=O)O)c(=O)c2cc(F)c(N3CCN(S(=O)(=O)c4ccc5ccccc5c4)CC3)cc21 |
